The list is not random: actives were taken first. Their share in the collection is about 3.5%.
Wnt act = activates Wnt/beta-catenin signaling in a reporter cell assay; activation, % at 9.35 µM; AID 743398; 300,000 compounds, 1.2% hits; activator, plate reader; in the data active means activation above about 30%, passing the limit was not always enough; inconclusive means no clear call, values can overlap the other calls
esBAF inh = SWI/SNF esBAF complex inhibition | mouse ES cells, Bmi1-luciferase knock-in reporter, 24 h; 100% = twice the neutral-well signal | reporter increase, % at 12.5 µM | 350,000 compounds, 2% hits; in the data active means activation above about 40%; inconclusive means no clear call, values can overlap the other calls;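 further: a rise in the Bmi1 reporter signal indicates esBAF inhibition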
ERAP1 inh = blocks human ERAP1 aminopeptidase activity; recombinant ERAP1, Leu-AMC fluorescence, 60 min; inhibition, % at 10.7 µM; 340,000 compounds, 0.15% hits;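 active means mean replicate inhibition of at least 30%, or all replicates individually reaching that 30% level; inactive means mean below 30% and not every replicate reaching it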
HIV Env fusion = blocks HIV Env-driven cell-cell fusion; 360,000 compounds, 1.1% hits; HeLa-JRFL Env/CEM21 cell fusion, luciferase; inhibition, % at 12.3 µM;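 active means mean replicate inhibition score of at least 50 and every replicate individually at or above 50; inconclusive means only one of the two criteria met; inactive means mean below 50 and not all replicates reaching 50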
Cneo AK release = Cryptococcus neoformans lysis via adenylate kinase release; lysis activity, % at 15 µM; C. neoformans lysis, adenylate kinase release luminescence, 4 h; normalised: neutral wells 0, clomiphene wells 100; 360,000 compounds, 0.2% hits;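 active means mean lysis activity across replicates of at least 80%, whatever share of replicates individually reach that level; inactive means mean lysis activity below 80%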
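read-out = cell lysis signal | test system = log-phase Cryptococcus neoformans yeast cells | input = cells at 5 × 10^6 per mL | medium = fresh YPD growth medium | signal = luminescent adenylate kinase detection reagent | timing = 4 h at 37 °C static, read 1 h later | dosing = single dose | controls = Clomiphene as positive lysis control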
MITF TRPM1 HTS = MITF TRPM1 promoter activation in melanoma cells | SK-MEL-5 TRPM1-promoter luciferase, 24 h; % of positive control, neutral wells = 0 | activation, % at 12.5 µM | 300,000 compounds, 0.75% hits | AID 588334;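 active means mean activation of at least 80% with every replicate also reaching 80%; inconclusive means mean reaches 80% but some replicate falls short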
A number is an active result; 0 = inactive; ? = inconclusive; - = not tested or not shown; [ ] = another dose, or the depositor's remark.

SMILES	Wnt act	esBAF inh	ERAP1 inh	HIV Env fusion	Cneo AK release	MITF TRPM1 HTS
O=C(Cc1cccs1)Nc1nc2ccccc2s1	-	49.3	-	-	0	0
COc1cccc(NC(=O)c2ccc3c(c2)CCN3S(C)(=O)=O)c1	0	56	0	0	0	-
Cc1ccccc1S(=O)(=O)N1[C@H](C#N)[C@H](c2ccc(-c3ccccc3)cc2)[C@@H]1CO	-	0	0	0	0	-
CC1=CC(=O)C2=C(C)CC[C@@H]3[C@H](OC(=O)[C@H]3C)[C@@H]12	0	0	0	68	0	0
CO[C@H]1CN(C)C(=O)c2cc(NC(=O)c3ccc4c(c3)OCO4)ccc2OC[C@@H](C)N(CC2CC2)C[C@H]1C	-	0	0	0	90	-
COc1cc(C2CC(=O)c3c([nH]c(C(=O)OCCOC(C)C)c3C)C2)cc(OC)c1OC (centres undefined)	0	0	0	55	0	0
N#C[C@@H]1[C@H](c2ccccc2C2=CCCCC2)[C@H](CO)N1C(=O)c1ccccn1	-	-	0	-	-	-
CCc1ccc(N(C(=O)Cn2nnc(-c3ccccc3)n2)C(C(=O)NC2CCCCC2)c2ccccn2)cc1 (centres undefined)	-	-	-	80	0	0
Cc1ccc(-c2ccc(CCC(=O)O)n2-c2cccc(O)c2)cc1	-	63	-	0	0	0
Nc1ccc(C(=O)N/N=C/c2sc(N3CCOCC3)nc2-c2ccccc2)cc1	-	-	0	0	0	0
O=C(NC1CC1)c1cc2c(s1)-c1ccccc1OC2	0	45	0	0	0	0
CC(=O)N(C)C[C@H]1Oc2cc(C#Cc3ccccc3)ccc2S(=O)(=O)N([C@H](C)CO)C[C@@H]1C	-	0	0	0	0	-
Cc1ccc(C(=O)N/N=C\C=C\c2ccccc2[N+](=O)[O-])cn1	0	-	0	0	-	0
Cc1cc(NC(=O)c2ccc(OCC3CCCO3)cc2)ccc1Br (centres undefined)	52	71	0	0	0	-
CO[C@H]1CN(C)C(=O)c2ccc(NC(=O)Nc3ccc4c(c3)OCO4)cc2OC[C@@H](C)NC[C@@H]1C	-	56.4	0	0	0	-
C[C@@H]1CN([C@@H](C)CO)C(=O)c2cc(NC(=O)CCCN(C)C)ccc2O[C@H]1CN(C)Cc1ccc(C(=O)O)cc1	-	0	0	0	0	-
O=C(C[C@H]1C[C@@H]2c3cc(NC(=O)c4ccc5c(c4)OCO5)ccc3O[C@@H]2[C@H](CO)O1)NCCc1ccccc1	-	0	0	0	0	-
CCSc1nnc(Nc2ccccc2)s1	0	58.5	-	-	0	0
COc1ccc(/C=N/NC(=O)c2sc3nc(C)cc(C)c3c2N)cc1	0	-	0	0	0	-
COc1cccc(NC(=O)N(C)C[C@@H]2Oc3cc(C#Cc4ccc(F)cc4)ccc3S(=O)(=O)N([C@H](C)CO)C[C@@H]2C)c1	-	0	0	0	0	-
O=C(NCc1ccccc1)c1ccc(C(=O)NCc2ccccc2)cc1	0	-	0	81.9	-	0
CC(C)(C)NC(=O)C(c1cc2ccccc2o1)n1c(-c2ccc(-c3ccccc3)cc2)nc2ccccc21 (centres undefined)	50.7	-	0	0	-	-
Cc1nnc(SCC(=O)c2ccc(Cl)cc2)n(N)c1=O	43.0	-	0	0	-	0
CN1CCN(Cn2cc(/C=C/C(=O)c3ccccc3)c3ccccc32)CC1	-	62	-	-	0	?
CCOc1ccc2nc(SCc3ccccc3C#N)sc2c1	-	61.0	-	0	0	?
SMILES	Wnt act	esBAF inh	ERAP1 inh	HIV Env fusion	Cneo AK release	MITF TRPM1 HTS
O=[N+]([O-])c1ccc2nc(-c3ccccc3)n(OCc3ccc(Cl)cc3)c2c1	-	62.2	0	0	-	-
C[C@@H]1CN([C@H](C)CO)C(=O)Cc2cc(NS(=O)(=O)c3cccs3)ccc2O[C@@H]1CN(C)Cc1ccc(Cl)c(Cl)c1	-	0	0	0	0	-
CCCCOc1ccc(CSc2n[nH]c(C)n2)cc1	-	0	-	0	0	93
O=C(Nc1nnc(-c2ccccc2)s1)c1ccccc1F	0	70	0	0	0	-
CCOc1ccc(C2=Nc3ccc(Br)cc3C(c3ccc(N4CCOCC4)cc3)=NN2)cc1	0	-	-	0	-	0
CN1CCN(C(=O)C[C@@H]2C[C@@H]3c4cc(NC(=O)C5CCOCC5)ccc4O[C@@H]3[C@@H](CO)O2)CC1	-	0	0	0	0	-
COCC(=O)N(C)C[C@@H]1Oc2ncc(-c3ccc(C#N)cc3)cc2C(=O)N([C@@H](C)CO)C[C@@H]1C	-	0	0	0	0	-
O=C(NCc1ccccc1)c1ccc(-c2cn[nH]c2)c2ccoc12	0	57	0	0	0	-
CN(C)C(=O)C[C@H]1C[C@@H]2c3cc(NC(=O)CC4CC4)ccc3O[C@@H]2[C@H](CO)O1	-	0	0	0	0	-
COc1ccc(CCN=C(N)C(C)c2ccccc2)cc1OC (centres undefined)	0	0	0	0	0	0
CCC(=O)Nc1ccc2c(c1)C(=O)N(C)C[C@H](OC)[C@H](C)CN(C(=O)c1ccc(F)cc1)[C@@H](C)CO2	-	0	0	0	0	-
c1csc(-c2nc(-c3ccc(-c4ccon4)s3)no2)c1	41.7	-	0	0	-	0
Cc1ccc(S(=O)(=O)N(C)C[C@H]2Oc3ccc(NC(=O)CCC(F)(F)F)cc3CC(=O)N([C@H](C)CO)C[C@H]2C)cc1	-	0	0	-	0	-
COCC(=O)N1[C@@H](CO)[C@@H]2c3ccccc3N(C(=O)c3ccccc3F)C[C@@H]21	-	0	0	-	0	-
Cc1ccc(NC(=O)C2CCCN(c3ncccn3)C2)c(C)c1 (centres undefined)	0	51	0	0	0	0
C[C@H]1CN([C@@H](C)CO)C(=O)c2cc(NC(=O)CCN3CCOCC3)ccc2O[C@H]1CN(C)C(=O)Nc1ccccc1	-	0	0	-	0	-
CS(=O)(=O)N1CC2(C1)[C@@H](c1ccccc1)[C@H](CO)N2C(=O)C1CCC1	-	-	0	-	-	-
CCCNC(=O)N1C[C@@H]2[C@H](c3ccccc31)[C@H](CO)N2Cc1cccc(OC)c1	-	0	0	-	0	-
CCOC(=O)c1ccc(NC(=O)CSc2nnc(CNc3ccc(C)cc3)n2C)cc1	0	0	-	0	0	0
Cc1ccc(C(=O)c2cnc3cc4c(cc3c2S(=O)(=O)c2ccccc2)OCCO4)cc1	0	118	0	0	0	0
O=C(C(Cc1ccccc1)NS(=O)(=O)c1cccc2cccnc12)N1CCc2ccccc21 (centres undefined)	0	0	-	55	0	0
CCCCSc1nnc(-c2ccc(OC)cc2)n1C	-	56.0	-	0	0	0
O=CNc1cc(-c2ccsc2)cn2c(-c3ccccc3)cnc12	0	0	0	0	145.5	-
COc1ccc(C2Nc3ccccc3C(=O)N2c2ccc(C)cc2)cc1Cn1nnc2ccccc21 (centres undefined)	0	0	0	-	0	98
CCOc1ccc(CNC(=S)NCc2ccc(OCC)cc2)cc1	0	-	0	0	-	0
Fc1ccc2nc3[nH]c4ccccc4c3nc2c1	99.5	0	-	0	0	-
